Activity calls are given as the source filed them. No cut-off for these calls is given here.
Columns and labels:
[1] = Induction of apoptosis in human RS11846 cells after 1 to 2 days by FITC-annexin V and propidium iodide assay; assay type: functional, cell-based
[2] = target: Bcl-2-like protein 1 (Homo sapiens) (UniProt Q07817); assay: Inhibition of Bcl-xL at 200 uM by 1D 1H NMR binding assay
NCI-H460 = assay: Cytotoxicity against human H460 cells assessed as cell viability after 72 hrs by ATP-LITE assay; assay type: functional, cell-based; conditions: NCI-H460, 72 h
Method in brief: (§1)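 ATP-LITE viability readout. Seeded 24 h before dosing (H460, H1299 at 2000 cells/well; PC3 at 3000 cells/well) in 12F2 or RPMI1640 with 5 mM L-glutamine, 5% FBS and pen/strep. Fresh 5% medium added, then compounds in 0.1% DMSO final. Viability read after 72 h treatment and normalized to DMSO-treated cells.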

[3] = Cytotoxicity against human PC3-ML cells assessed as cell viability after 72 hrs by ATP-LITE assay; assay type: functional, cell-based; method in brief: as §1
[4] = Cytotoxicity against human H1299 cells assessed as cell viability after 72 hrs by ATP-LITE assay; assay type: functional, cell-based; conditions: NCI-H1299, 72 h; method in brief: as §1
[5] = Induction of apoptosis in human BP3 cells after 1 to 2 days by FITC-annexin V and propidium iodide assay; assay type: functional, cell-based
[6] = Stability in rat liver microsome at 4 uM after 1 hr; assay type: ADME; conditions: liver microsomes, read-out: Stability
Method in brief: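 Compound incubated for 1 h in rat microsomal preparations; percentage of parent remaining was reported.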

[7] = Membrane permeability assessed as drug permeation at 100 uM at pH 7.2 after 8 hrs by PAMPA; assay type: ADME; conditions: pH 7.2, 8 h
[8] = Stability in rat plasma after 1 hr at 37.5 degC; assay type: ADME, cell-free; conditions: read-out: Stability
Method in brief: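 Compound incubated in rat plasma for 1 h; percentage of parent remaining was reported.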

Mus musculus [9] = assay: Toxicity in human Bcl2 expressing B6 transgenic mouse administered as single dose at 72 umol/kg, ip after 24 hrs; assay type: organism-based; conditions: in vivo
Mus musculus [10] = assay: Induction of spleen weight shrinkage in human Bcl2 expressing B6 transgenic mouse at 72 umol/kg, ip administered as single dose after 24 hrs; assay type: functional
Method in brief: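 Age- and sex-matched B6Bcl2 transgenic mice (human BCL-2/IgH minigene, B cells accumulating in spleen), free of aggressive lymphoma. Single ip injection at 72 μmol/kg in 500 μL ethanol:Cremophor EL:saline 10:10:80; controls got vehicle alone. Killed with Avertin after 24 h and spleen weighed. Shrinkage expressed as percentage of maximum spleen-weight reduction.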

Bcl-2-like protein 1 (Homo sapiens), sequence (Q07817 whole entry): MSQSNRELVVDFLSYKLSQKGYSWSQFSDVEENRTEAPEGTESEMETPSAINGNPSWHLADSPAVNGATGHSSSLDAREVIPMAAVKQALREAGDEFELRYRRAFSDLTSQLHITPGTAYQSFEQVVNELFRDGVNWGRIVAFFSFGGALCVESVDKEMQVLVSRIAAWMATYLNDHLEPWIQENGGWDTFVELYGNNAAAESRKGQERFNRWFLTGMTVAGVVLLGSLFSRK

Structure (SMILES) | EC50 [1] | Activity [2] | EC50 (NCI-H460) | EC50 [3] | EC50 [4] | further results
Cc1cc2c(C(=O)NCCc3ccc(Cl)cc3)c(O)c(O)cc2c(O)c1-c1c(C)cc2c(C(=O)NCCc3ccc(Cl)cc3)c(O)c(O)cc2c1O | 5.1 µM | Active | 1.3 µM | – | – | EC50 [5]: 0.7 µM
Cc1cc(C)c(CNC(=O)c2c(O)c(O)cc3c(O)c(-c4c(C)cc5c(C(=O)NCc6c(C)cc(C)cc6C)c(O)c(O)cc5c4O)c(C)cc23)c(C)c1 | – | Active | – | – | – | –
Cc1cc2c(C(=O)NC3Cc4ccccc4C3)c(O)c(O)cc2c(O)c1-c1c(C)cc2c(C(=O)NC3Cc4ccccc4C3)c(O)c(O)cc2c1O | 4.1 µM | Active | 0.94 µM | 3 µM | 7.1 µM | EC50 [5]: 1.1 µM
Cc1cc2c(C(=O)NC3CCCC3)c(O)c(O)cc2c(O)c1-c1c(C)cc2c(C(=O)NC3CCCC3)c(O)c(O)cc2c1O | 13.7 µM | Active | 8.5 µM | 12.2 µM | 8 µM | –
Cc1cc2c(C(=O)Nc3ccc(Oc4ccccc4)cc3)c(O)c(O)cc2c(O)c1-c1c(C)cc2c(C(=O)Nc3ccc(Oc4ccccc4)cc3)c(O)c(O)cc2c1O | 10.8 µM | Active | 10.1 µM | 8.5 µM | 17 µM | –
Cc1cc2cc(O)c(O)cc2c(O)c1-c1c(C)cc2cc(O)c(O)cc2c1O | > 24.5 µM | inactive | > 10 µM | > 10 µM | 13.4 µM | Activity (Mus musculus [9]): Non-toxic; Activity (Mus musculus [10]): inactive
Cc1cc2c(CC(C)C)c(O)c(O)cc2c(O)c1-c1c(C)cc2c(CC(C)C)c(O)c(O)cc2c1O | – | Active | – | – | – | –
Cc1cc2c(CCC(C)C)c(O)c(O)cc2c(O)c1-c1c(C)cc2c(CCC(C)C)c(O)c(O)cc2c1O | – | Active | – | – | – | –
Cc1cc2c(C(=O)NCC3CC3)c(O)c(O)cc2c(O)c1-c1c(C)cc2c(C(=O)NCC3CC3)c(O)c(O)cc2c1O | > 10 µM | Active | – | – | – | –

More lines, main results first:

EC50 [1] | Activity [2] | Structure (SMILES) | EC50 (NCI-H460) | EC50 [3] | EC50 [4] | further results
4.2 µM | Active | CCC(NC(=O)c1c(O)c(O)cc2c(O)c(-c3c(C)cc4c(C(=O)NC(CC)c5ccccc5)c(O)c(O)cc4c3O)c(C)cc12)c1ccccc1 (stereo not given) | 1.5 µM | – | – | –
9.3 µM | Active | Cc1cc2c(C(=O)NCc3ccccc3)c(O)c(O)cc2c(O)c1-c1c(C)cc2c(C(=O)NCc3ccccc3)c(O)c(O)cc2c1O | 4.6 µM | 13.7 µM | 3.6 µM | –
5.6 µM | Active | Cc1cccc(CCNC(=O)c2c(O)c(O)cc3c(O)c(-c4c(C)cc5c(C(=O)NCCc6cccc(C)c6)c(O)c(O)cc5c4O)c(C)cc23)c1 | 0.7 µM | – | – | –
– | Active | Cc1cc2c(C(=O)NCCc3ccccc3)c(O)c(O)cc2c(O)c1-c1c(C)cc2c(C(=O)NCCc3ccccc3)c(O)c(O)cc2c1O | – | – | – | remaining at 1 h, 4 µM [6]: 60%; logPe [7]: -6.49 log cm/s; remaining at 1 h [8]: 63%
– | Active | Cc1cc2c(C(=O)Nc3ccccc3)c(O)c(O)cc2c(O)c1-c1c(C)cc2c(C(=O)Nc3ccccc3)c(O)c(O)cc2c1O | 3.5 µM | – | 8 µM | –
3.2 µM | Active | Cc1cc2c(Cc3ccccc3)c(O)c(O)cc2c(O)c1-c1c(C)cc2c(Cc3ccccc3)c(O)c(O)cc2c1O | 1.2 µM | 8.3 µM | 1.28 µM | –
